In the library only some 2.4% were active in any assay of this set; here they are far more common.
VIM-2 inhibitor = blocks Pseudomonas aeruginosa VIM-2 metallo-beta-lactamase; AID 1527; purified VIM-2, nitrocefin hydrolysis, epi-absorbance fluorescence; inhibition, % at 5.6 µM; 290,000 compounds, 0.89% hits;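 active = inhibition above the mean of all tested compounds plus 3 SD, cutoff set per screening run, cut at about 7.5% in these data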;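 also: red hydrolysis product quenches plate fluorescence so inhibitors raise well fluorescence; 0% = enzyme with DMSO and 100% = DMSO without enzyme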
IMP-1 inh = inhibitors of Pseudomonas aeruginosa IMP-1 metallo-beta-lactamase; purified IMP-1, nitrocefin hydrolysis, epi-absorbance fluorescence; inhibition, % at 5.6 µM; 290,000 compounds, 0.45% hits;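 active = inhibition above the mean plus 3 SD of all compounds in the same screening run, cut at about 4.5% in these data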;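 also: 0% = IMP-1 with DMSO and 100% = DMSO wells lacking enzyme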
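System: purified IMP-1 / Input: IMP-1 dispensed at 0.2 nM / Medium: 50 mM HEPES pH 7.1, 50 µM ZnSO4, 0.05% Brij 35 / Timing: 15 min enzyme–compound preincubation, then 25 min nitrocefin reaction, 25 °C / Technique: plate fluorescence quenching by hydrolysis product, ex 480/em 530 nm / Repeats: singlicate testing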
M18AAP inhibitor = blocks P. falciparum M18 aspartyl aminopeptidase; recombinant PfM18AAP, H-Glu-NHMec fluorogenic cleavage; inhibition, % at 7.35 µM; 290,000 compounds, 1.2% hits; AID 1822;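 active = inhibition above the campaign mean inhibition over all tested compounds plus 3 SD, cut at about 28% in these data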;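 also: 0% = plate median of test compound wells and 100% = 2 mM ZnCl2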
sPLA2-III inh = Inhibits HGIII-sPLA2 liposome hydrolysis, primary screen. inhibition, % at 12.2 µM. QFRET BODIPY PC-A2 liposome hydrolysis, fluorescence. 370,000 compounds, 0.56% hits;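 active = inhibition above mean plus 3 SD of compounds lying within the high and low control bounds, cut at about 19% in these data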;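 also: 0% = median of test compound wells and 100% = no enzyme DMSO wells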
Target sequence (Q9NZ20 whole entry, looked up): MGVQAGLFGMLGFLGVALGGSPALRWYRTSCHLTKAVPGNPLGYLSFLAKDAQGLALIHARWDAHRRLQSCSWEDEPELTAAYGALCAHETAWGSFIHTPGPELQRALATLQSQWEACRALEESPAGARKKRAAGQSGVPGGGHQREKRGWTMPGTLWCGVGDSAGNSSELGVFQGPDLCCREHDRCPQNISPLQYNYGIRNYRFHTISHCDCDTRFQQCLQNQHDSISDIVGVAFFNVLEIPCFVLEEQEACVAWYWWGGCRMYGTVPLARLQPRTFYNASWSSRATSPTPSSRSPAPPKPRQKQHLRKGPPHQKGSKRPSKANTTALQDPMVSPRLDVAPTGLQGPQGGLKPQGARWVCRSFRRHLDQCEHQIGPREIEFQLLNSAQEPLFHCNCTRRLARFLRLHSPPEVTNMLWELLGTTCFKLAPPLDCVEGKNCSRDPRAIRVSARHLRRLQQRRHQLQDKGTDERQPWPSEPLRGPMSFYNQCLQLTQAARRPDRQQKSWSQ
Active calls of the source: *; nt = not tested or not shown.

SMILES | VIM-2 inhibitor | IMP-1 inh | M18AAP inhibitor | sPLA2-III inh
COc1ccc(C=NNC(=S)Nc2ccc(F)cc2)cc1OC | nt | nt | nt | 23*
O=C(O)c1cnc2ccc(Cl)cc2n1 | nt | nt | nt | 8
O=C(O)c1ccc(NC(=O)c2ccc3c(c2)C(=O)N(c2ccccc2)C3=O)cc1 | -3 | -1 | -10 | -4
Cc1ccc(-c2nnn3c2nc(NCCc2ccc(S(N)(=O)=O)cc2)c2ccccc23)cc1 | -2 | -5 | -10 | 0
Cc1c(N=NC2=C(O)CCCC2=O)c(=O)n(-c2ccccc2)n1C | -7 | -2 | 32* | -1
CCS/C(N)=N/N=C/c1cc(C)ccc1O | -6 | -3 | 31* | 10
C=C(C)/C=C1/C(Cc2ccccc2)N(CC2CC2)C(=N)N1C(=O)OCc1ccccc1 (stereo not given) | nt | nt | nt | 8
COc1ccc(CC(=O)Nc2ccc(C(C)=O)cc2)cc1 | 2 | 8.0* | -4 | -12
COc1cc2c(cc1OC)C(c1cc([N+](=O)[O-])ccc1O)NCC2 (stereo not given) | -3 | -3 | 1 | -4
Cc1oc2c(c1C(=O)NCc1cccnc1)C(=O)c1ccccc1C2=O | 9.2* | -1 | 6 | nt
Cc1ccc(C(=O)NNC(=O)c2cccc(C)c2)cc1 | -3 | -1 | 4 | 2
CCCC1CC(C)(/C(C)=N\NC(N)=S)OC1=O (stereo not given) | -1 | -2 | 28* | -2
O=C(/C=C/c1ccccc1Cl)c1cccnc1 | 0 | -3 | 28* | 6
COc1cc2cc(CN(Cc3nnnn3Cc3ccco3)C3CCCCC3)c(=O)[nH]c2cc1OC | 9.3* | 2 | 20 | -11
Cc1nc(SCc2ccccc2C#N)n[nH]1 | 1 | 4.9* | -2 | 2
CCOC(=O)[C@@]12CN(C(=O)OC(C)(C)C)CC=C1N(Cc1ccc(OC)cc1)C(=O)[C@H]2CC(=O)NCc1ccc(C)o1 | nt | nt | nt | -10
C[C@@H](CN1C(=O)C(=O)NC[C@@H]1Cc1ccc(O)cc1)NC(=O)Cc1ccccc1 | -1 | 13* | -8 | 4
COc1ccc(F)cc1C(=O)C1CCCN(C(=O)Cc2c(C)noc2C)C1 (stereo not given) | 8.3* | -1 | -1 | 1
CC1=CCC(C(=O)O)(C(=O)N/N=C/c2cccnc2)C(c2ccccc2)C1 (stereo not given) | 3 | -2 | 8 | -1
CC(O)c1cc2c(cc1NC(=O)c1cnn3c1NC(c1ccco1)CC3C(F)(F)F)OCO2 (stereo not given) | -2 | -3 | 29* | -6
CCOC(=O)c1sc(=S)[nH]c1C | nt | nt | nt | 23*
CC(NC(=O)COc1cccnc1[N+](=O)[O-])c1ccc(Cl)cc1 (stereo not given) | 0 | -4 | 11 | -3
CCc1nnc(N/N=C/c2c(C)[nH]c3ccccc23)n1N | 0 | -1 | 54* | 6
O=C(Nn1cnnc1)c1ccc([N+](=O)[O-])cc1Cl | nt | nt | nt | 21*
N#Cc1c(NC(=O)CSc2ncnc3sccc23)oc(-c2ccco2)c1-c1ccco1 | 2 | 7.0* | 28 | -13
SMILES | VIM-2 inhibitor | IMP-1 inh | M18AAP inhibitor | sPLA2-III inh
COC(=O)C1CN(Cc2cn(CCOC(C)=O)nn2)CCS(=O)(=O)N1Cc1ccc(Cl)cc1 (stereo not given) | nt | nt | nt | 1
COc1ccc(CC(N)c2csc(NC(=O)Nc3ccccc3C(C)C)n2)cc1 (stereo not given) | nt | nt | nt | 11
N#C/C(C(=O)Nc1ccc(Cl)cc1)=C(/S)Nc1ccccc1 | -6 | -4 | 57* | -27
Oc1ccc(/C=N/Nc2ccccc2)cc1 | -4 | 0 | 18 | -12
O=C(Nc1ccc(Br)cc1)O[C@@H]1CC[C@@]23CCCN2C(=O)CCC[C@H]3C1 | nt | nt | nt | -7
CCN(c1ccccc1)S(=O)(=O)c1ccc(OC)c(NC(=O)CCc2nc3ccccc3c(=O)[nH]2)c1 | nt | nt | nt | -16
CCN1C(=O)[C@@H]2[C@@H](c3ccc(SC4CCCCC4)c(OC)c3)N3CCC[C@@]3(C(=O)OC)[C@@H]2C1=O | nt | nt | nt | -15
O=C(Oc1ccc([N+](=O)[O-])cc1)O[C@H]1CC[C@@]23CCCN2C(=O)CCC[C@H]3C1 | nt | nt | nt | -3
O=C(Nc1ccc(F)cc1)OCc1cn(Cc2cccc(Cl)c2)nn1 | nt | nt | nt | -16
NC(=O)CSc1nc2sc3c(c2c2ncnn12)CCCC3 | 9.8* | 0 | -7 | 0
Cn1c(N)c(C(=O)COC(=O)c2ccnc3ccccc23)c(=O)n(C)c1=O | 9.7* | -5 | -3 | 4
Nc1cccc2c1C(=O)N(C(=O)/C=C/c1cccc(Br)c1)C2=O | 0 | 4.8* | -12 | -3
O=C(O)CC1CC(O)CCC1=O (stereo not given) | nt | nt | nt | 17
CC(C)OC(=O)C1Cc2ccccc2CN1S(=O)(=O)c1cccs1 (stereo not given) | 2 | -1 | -9 | 3
c1cncc(Nc2nc(-c3cccs3)cs2)c1 | 1 | -1 | 30* | nt
COc1ccc(NS(=O)(=O)c2ccc3c(c2)[C@H]2C=CC[C@H]2[C@@H](c2ccc(C(=O)O)cc2)N3)cc1 | 2 | 22* | 18 | -4
Cc1ccc(S(=O)(=O)N(C)CC(=O)Nc2nnc(CC(C)C)s2)cc1 | 4 | -2 | -2 | -2
Cc1ccc(/C=N/Nc2ncnc3nc[nH]c23)cc1 | 4 | -4 | 8 | -6
CC1=CCC(C(=O)O)C(C(=O)NC2CCCCC2)C1 (stereo not given) | -1 | 32* | -8 | 0
CC(C)(C)c1ccc(C(=O)N2CCC2(C)C(=O)Nc2cnc3ccccc3c2)cc1 (stereo not given) | nt | nt | nt | -3
CCN(CC)S(=O)(=O)N1CCC(C(=O)NCCN2CCOCC2)CC1 | -3 | -3 | 1 | 6
COc1cc(NC(=O)CSc2nc3[nH]ncc3c(=O)n2-c2ccc(Cl)cc2)cc(OC)c1 | -3 | -2 | 12 | -14
COc1ccc(NC(=O)C2Cc3c(-c4ccco4)ccnc3O2)cc1OC (stereo not given) | nt | nt | nt | 10
O=C(NCc1n[nH]c(=S)n1-c1ccc(Br)cc1)c1ccc(S(=O)(=O)N2CCOCC2)cc1 | -3 | -4 | 28* | 5
COc1ccc2ccccc2c1/C=N/NC(=O)c1cccc(Br)c1 | -4 | -2 | 3 | 0
SMILES | VIM-2 inhibitor | IMP-1 inh | M18AAP inhibitor | sPLA2-III inh
Cc1c(NC(=O)COC(=O)c2cc3c4ccccc4n(C)c3s2)c(=O)n(-c2ccccc2)n1C | 3 | 4.8* | 3 | 2
COc1ccc(S(=O)(=O)N(C)C(C)CCc2ccco2)cc1 (stereo not given) | 4 | 4.9* | -7 | -19
C=CCNC(=O)CN(C(=O)c1csc2ccc(Cl)cc12)c1cccc(Br)c1 | nt | nt | nt | -1
O=[N+]([O-])c1ccc2nc(COCc3nc4ccccc4[nH]3)[nH]c2c1 | nt | nt | nt | 0
CCc1[nH]nc2c1C1(CCN(C(=O)c3ccccc3)CC1)C(C#N)=C(N)O2 | 11* | -9 | 6 | 2
Cc1ccc(-n2c(SCC(=O)Nc3ccc(N4CCOCC4)cc3)nc3ccccc3c2=O)cc1 | -3 | -3 | 1 | 17
COCCn1c(SCCN2CCOCC2)nc2c1c(=O)[nH]c(=O)n2C | 0 | -3 | 30* | 0
O=C(CNC(=O)c1cccs1)c1ccc([N+](=O)[O-])cc1 | -2 | -3 | 9 | 12
CN(C#N)c1nc(Cl)nc(Nc2cccc(Cl)c2)n1 | 9.4* | -5 | -2 | -7
C=CCN1C(=O)[C@@H](CC(=O)N2CCOCC2)[C@]2(C(=O)OC)CCCCC=C12 | nt | nt | nt | 9
CCC(CC)NC(=O)c1cc(S(=O)(=O)N2CCCCC2)ccc1N1CCOCC1 | nt | nt | nt | -1
COc1ccc(C(=O)NCc2nnc(SCC(=O)N3CCCC3)o2)cc1 | -3 | -3 | 2 | 2
